Screening results as filed in PubChem BioAssay.
Measles CPE: protection of cells from measles virus | Measles virus-infected cells, CPE protection, absorbance | 140,000 tested, 1.5% active | protection (pct of control), % at 4 µM | AID 841; in the data active = protection mostly above about 24%, no sharp cut-off; inactive = mostly below about 26%
RAM inhibit: inhibitors of the yeast RAM network | S. cerevisiae dse1pr::URA3 reporter, 5-FOA growth OD615, 2 d; analog-sensitive cbk1-as2 kinase mutant strain | inhibition, % at 50 µM | 190,000 tested, 1.8% active | AID 868;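 active = inhibition above a set limit, 3 SD over mean compound inhibition, cut at about 8.4% in these data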;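 also: 0% = DMSO-only wells with no growth and 100% = 10 µM 1-NA-PP1 full growth; inhibition rescues growth on 5-FOA so higher OD means more RAM inhibition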
Yeast life ext: extends the lifespan of yeast; 130,000 tested, 0.68% active; inhibition of the nicotinamide effect, % at 10 µM; S. cerevisiae growth with nicotinamide, OD615; deaD strain in restrictive glucose medium;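 active = inhibition above a set limit, placed 3 SD over the median of all compounds, cut at about 26% in these data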;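 also: 0% = nicotinamide-treated wells and 100% = cells grown without nicotinamide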
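System: DeaD-strain S. cerevisiae / Buffer or medium: CSMM-D, restrictive glucose (dextrose) synthetic minimal medium / Probe or stimulus: nicotinamide, 1.5 mM, co-present with compound / Compound: one concentration, 10 µM, DMSO 0.25% / Incubation: 48 h compound exposure at 30 °C, humidified / Technique: optical density (absorbance) at 615 nm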
WT yeast gro inh: growth inhibition of WT yeast, mitochondrial fusion screen. mitochondrial fusion phenotypic screen, WT strain. inhibition, % at 10 µM. 190,000 tested, 2.1% active; in the data active = inhibition above about 58%; tested in S. cerevisiae
DAT uptake mod: changed human dopamine transporter uptake under cocaine IC80; Q01959; LLC-PK1 hDAT cells, [14C]-dopamine uptake with cocaine IC80; actives deviate in either direction; B-score at 10 µM; 110,000 tested, 1.3% active;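 active = Z score or B-score, a plate-position-corrected score, falls beyond the plate's 99.7% confidence bounds, in either direction; inactive = both scores lie inside the 99.7% bounds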;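 also: scored against the spread of the other compound wells on the same plate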
Target sequence (Q01959 whole entry, looked up): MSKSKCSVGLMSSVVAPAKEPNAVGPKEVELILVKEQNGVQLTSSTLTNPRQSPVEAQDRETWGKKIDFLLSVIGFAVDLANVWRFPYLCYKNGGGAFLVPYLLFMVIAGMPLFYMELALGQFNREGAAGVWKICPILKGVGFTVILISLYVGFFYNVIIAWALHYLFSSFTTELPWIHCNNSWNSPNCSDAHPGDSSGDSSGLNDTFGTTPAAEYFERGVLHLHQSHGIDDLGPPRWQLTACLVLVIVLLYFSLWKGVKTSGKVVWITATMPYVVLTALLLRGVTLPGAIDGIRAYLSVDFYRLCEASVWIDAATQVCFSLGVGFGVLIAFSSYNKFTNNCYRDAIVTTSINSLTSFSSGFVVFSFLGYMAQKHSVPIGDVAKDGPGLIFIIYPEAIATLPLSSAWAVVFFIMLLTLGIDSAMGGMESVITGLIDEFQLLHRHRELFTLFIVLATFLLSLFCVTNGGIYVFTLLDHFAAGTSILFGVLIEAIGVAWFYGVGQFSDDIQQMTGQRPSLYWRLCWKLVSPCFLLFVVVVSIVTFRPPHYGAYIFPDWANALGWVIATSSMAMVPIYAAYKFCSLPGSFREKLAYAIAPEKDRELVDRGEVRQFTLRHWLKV
Yeast growth inh: yeast BB579 growth reduction in restrictive medium | S. cerevisiae BB579 growth, OD615, 48 h | inhibition, % at 10 µM | 140,000 tested, 0.51% active | AID 804;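 active = inhibition above a set limit, 3 SD over the mean compound inhibition, cut at about 44% in these data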
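Assay system: S. cerevisiae DeaD strain BB579 yeast. Medium: CSMM-D restrictive synthetic medium containing dextrose (glucose). Times: 4 h cell preincubation, 48 h compound exposure, 30 °C humidified. Signal: OD615 turbidity measurement. Benchmarks: positive control amphotericin B 10 µg/mL.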
* hit, by the source's call; nt = no result given. An excerpt weighted towards active compounds, which were near 6.1% of everything screened.

SMILES	Measles CPE	RAM inhibit	Yeast life ext	WT yeast gro inh	DAT uptake mod	Yeast growth inh
O=C(COC(=O)c1ccncc1)Nc1cc(Cl)c(Cl)cc1Cl	10	3	-23	71*	nt	-45
CCOc1cc(NC(=S)Nc2ccccc2OC)c(OCC)cc1NC(=O)c1ccccc1C	0	1	-7	10	1.6	-32
N#CC1=C(N)NC(SCc2ccc(Br)cc2)=C(C#N)C12CCCCC2	7	3	nt	67*	nt	-23
CSCC[C@H](NC(=O)CCNC(C)=O)c1nc2ccccc2[nH]1	28	1	0	nt	0.93	20
C/C(=N/NC(=O)c1ccoc1C)c1ccc(NC(=O)c2ccncc2)cc1	7	1	-5	-11	nt	-35
CCOC(=O)c1cccc2c1-c1ccccc1/C2=N/O	3	3	-16	73*	0.46	-16
COc1ccc(Br)cc1CSC(=N)N	nt	1	nt	-4	nt	nt
Cc1ccc(C(=O)NCC(=O)NCC(=O)OCC(=O)c2ccc(F)cc2)cc1	6	3	-2	-6	nt	4
CC(C)CC(=O)/C(=C\c1ccc(Cl)cc1Cl)n1cncn1	1	-1	-3	67	nt	61*
COc1ccc(C(=O)c2c(C(F)(F)F)oc3c2C(=O)c2ccccc2C3=O)cc1	6	4	3	92*	-2.2	-46
COCCCNC(=O)c1c(N)n(-c2ccc(S(N)(=O)=O)cc2)c2nc3ccccc3nc12	3	7	-8	-3	nt	-35
O=C(CNC(=S)N(Cc1ccccc1)Cc1cccnc1)NC1CCCC1	28*	0	0	7	nt	-2
Cc1ccc(-c2c3c(=O)n(C)c(=O)n(C)c3cn2Cc2ccccc2)cc1	38*	-1	16	9	0.028	-37
COc1ccccc1OCCn1cc(C(=O)c2ccco2)c2ccccc21	12	8.8*	-23	-3	-0.29	-9
C=C(C)Cn1c(SCC#N)nc2ccccc2c1=O	3	-1	-14	-6	-2.9*	-26
COc1cc2ccccc2cc1C(=O)NC(=S)Nc1cccc(C(=O)O)c1	nt	8.9*	nt	-15	nt	nt
CCSc1nnc(NC(=O)c2cccc(S(=O)(=O)N(C)c3ccc(C)cc3)c2)s1	13	5	17	29	nt	-17
COC(=O)CCC(=O)COc1ccccc1C#N	41*	1	-5	9	0.41	-62
CCCCCOc1ccc2oc(=O)c3c(c2c1)CCCN3C(=O)CN1CCCC(C(=O)OCC)C1 (stereo not given)	14	-1	-4	80*	1.1	32
O=C(c1ccc(COc2ccccc2Cl)o1)N1CCN(Cc2ccc3c(c2)OCO3)CC1	1	-2	-5	39	0.85	-18
Cc1ccnc(NS(=O)(=O)c2ccc(N=CC3=C(O)CC(C)(C)CC3=O)cc2)n1	4	3	-16	67*	0.15	2
CCn1c(=O)cc(OCC(=O)NCCc2cccc(C)c2)c2ccccc21	nt	4	nt	4	nt	nt
Cc1ccc(Nc2nc(N)c([N+](=O)[O-])c(N3CCC(C)CC3)n2)cc1C	9	1	-4	95*	nt	-5
COc1cc(NC(=O)c2ccc(C(C)(C)C)cc2)c(OC)cc1NC(=O)CN1CCCCC1	nt	0	nt	70*	nt	nt
COc1ccc(C2CC(C(F)(F)F)n3ncc(C(=O)NCC4CCCO4)c3N2)cc1OC (stereo not given)	32*	0	-6	1	0.86	-13
SMILES	Measles CPE	RAM inhibit	Yeast life ext	WT yeast gro inh	DAT uptake mod	Yeast growth inh
COc1cc(/C=C/C(=O)NC(C)C)ccc1OCc1ccccc1	88*	3	-4	5	nt	-18
O=C1CCCC2=C1C(c1ccco1)Nc1ccc(C(=O)c3ccccc3)cc1N2 (stereo not given)	6	2	-2	-5	3.7*	3
O=C(CCSc1ccccc1Cl)Nc1cccc([N+](=O)[O-])c1	26	8.9*	-6	52	nt	-60
CCC1CCCCN1c1cc(C)nc2cc(-c3cccc(C)c3)nn12 (stereo not given)	7	-1	-13	89*	-0.08	7
Cc1ccc(S(=O)(=O)NNC(=O)C(O)(c2ccccc2)c2ccccc2)cc1	10	3	4	-18	nt	-18
Nc1nc(SCC(=O)Nc2cc(-c3ccccc3)nn2-c2ccccc2)n[nH]1	16	-1	52	-1	1.4*	-38
O=C(NC1(C(F)(F)F)N=C(c2ccccc2)NC1=O)c1ccccc1F (stereo not given)	22	1	-1	-13	nt	-8
CCCCCCSc1nc2c(c(=O)[nH]c(=O)n2C)n1C	6	-1	-13	7	-1.2	-35
Cc1cccc(C)c1NC(=S)N(C)CCc1ccccn1	3	0	1	9	nt	-23
O=C(N/N=C/C1CC=CCC1)c1cc(-c2cccnc2)nc2ccccc12 (stereo not given)	nt	0	nt	-7	nt	nt
O=C(Nc1ccccc1O)c1ccc(NS(=O)(=O)c2cccc3cccnc23)cc1	nt	4	nt	-11	nt	nt
Clc1cccc(Oc2ncc(CN3CCOCC3)s2)c1	1	0	-26	3	0.85	4
CCOC(=O)CSc1nnc(CNC(=O)c2ccc(OC)c(OC)c2)n1C	9	1	-11	0	0.023	-16
COc1ccc(Cn2c(/C=C/c3ccccc3)nc3ccccc32)cc1	9	1	26	21	-0.092	-52
Oc1c(Br)cc(Br)cc1C=NCc1ccccc1	nt	-1	nt	11	nt	nt
OC1(c2cccc(C(F)(F)F)c2)CCN(c2ncnc3c2[nH]c2ccccc23)CC1	2	-1	-15	85*	nt	-5
N/C(=N\OC(=O)COc1ccc2ccccc2c1Br)c1cccnc1	nt	-2	nt	32	nt	nt
Cc1ccc(S(=O)(=O)Nc2ccc3nc(-c4cccn4C)[nH]c3c2)cc1	7	1	-8	-1	-2.9*	-9
C=CCn1c(SCC(N)=O)nc2scc(-c3ccc(C)o3)c2c1=O	nt	3	nt	4	nt	nt
O=C(Nc1ccc(Cl)c(Cl)c1)Nc1nnc(CSc2ccccc2)s1	0	3	1	15	nt	-52
c1ccc(-c2csc3ncnc(N4CCc5ccccc5C4)c23)cc1	8	7	-2	70*	nt	-25
N#CCC(=O)N/N=C/c1cc(-c2ccccc2)n(-c2ccc(Cl)cc2)c1-c1ccccc1	nt	5	nt	80*	nt	nt
CCCCN(Cc1ccccc1)c1ncnc2nc[nH]c12	24	0	-4	75	-0.3	-11
OC(CSc1c(Cl)cccc1Cl)CN1CCN(c2ccc(F)cc2)CC1 (stereo not given)	26	-1	3	58	0.89	-67
O=c1cc(-c2ccccc2Cl)oc2c(NS(=O)(=O)c3cc(Cl)cc(Cl)c3O)ccc(O)c12	9	3	20	44	-6.3*	-28
C1=CCC(/C=N/n2cnnc2)CC1 (stereo not given)	31*	0	10	9	0.36	-17
Cc1cccc(OCc2n[nH]c(=S)n2-c2ccccc2)c1	nt	0	nt	13	nt	nt
CCOC(=O)/C(=N/Nc1ccc(Cl)cc1)Sc1nnnn1-c1ccc(C)cc1	17	2	4	7	nt	-7
